Assay outcomes deposited in PubChem by several laboratories.
A selection: hits, their analogues and other compounds. The true share with any hit is near 2.9%.
ABHD5-PLIN5 inh – ABHD5-PLIN5 interaction inhibitors, primary screen, cell lysate, split luciferase complementation, luminescence; Perilipin-5 (Homo sapiens) + 1-acylglycerol-3-phosphate O-acyltransferase ABHD5 (Homo …; Split G. princeps luciferase complementation, 4 h; inhibition, % at 4 µM; actives 0.78% (n = 360,000);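 active = inhibition above the mean inhibition across every tested compound plus 3 SD, cut at about 22% in these data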;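 note: 0% = DMSO only wells and the 100% control is not disclosed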
A3G deaminase – APOBEC3G DNA deaminase inhibitors, primary screen, biochemical, fluorescence, single-stranded DNA substrate, uHTS. AID 493012, 2011. DNA dC->dU-editing enzyme APOBEC-3G (Homo sapiens), Q9HC16. actives 0.28% (n = 330,000). inhibition, % at 20 µM. recombinant A3G, ssDNA deamination FAM/TAMRA fluorescence;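 active = inhibition of at least 40% at 20 µM, with no more than 30% in the related APOBEC3A deaminase screen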;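 note: plate controls were DMSO wells with A3G for no effect and wells lacking A3G enzyme for full effect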
core dimer inh – inhibitors of HCV core protein dimerization, primary screen, biochemical, TR-FRET, high-throughput. TR-FRET GST/Flag-core106 dimerization, 1536-well. inhibition, % at 5 µM. actives 0.33% (n = 300,000). AID 1899, 2009;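 active = inhibition above the mean of all tested compounds plus 3 SD, set per screening campaign, cut at about 45% in these data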
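Assay system: GST-tagged and Flag-tagged HCV core protein residues 1-106 / Times: compound-protein-antibody incubation 4 h at 22.5 °C / Signal: time-resolved FRET, ex 340 nm, em 617 and 671 nm / Evaluation: % inhibition based on acceptor/donor emission ratio / Benchmarks: wells lacking GST-core106 and wells with excess unlabelled core106 / Repeats: singlicate, one well per compound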
A3A deaminase – APOBEC3A ssDNA deaminase inhibitors, primary screen, selectivity assay for APOBEC3G inhibitor project, biochemical, FAM/TAMRA oligo cleavage fluorescence; recombinant A3A, FAM/TAMRA ssDNA deamination fluorescence; inhibition, % at 20 µM; actives 0.41% (n = 330,000); AID 493011, 2011;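 active = at least 40% inhibition at 20 µM here, with at most 30% in a related deaminase screen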;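 note: plate controls were A3A with DMSO for no effect and wells lacking A3A enzyme for full effect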
Target sequence (P31941 whole entry, looked up): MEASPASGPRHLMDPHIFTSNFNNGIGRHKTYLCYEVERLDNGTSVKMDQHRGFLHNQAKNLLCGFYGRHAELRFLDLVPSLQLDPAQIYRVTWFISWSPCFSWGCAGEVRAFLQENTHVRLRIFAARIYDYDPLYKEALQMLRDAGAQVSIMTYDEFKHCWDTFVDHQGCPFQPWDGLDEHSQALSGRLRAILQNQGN
HCV NS3 hel inh – inhibitors of HCV NS3 helicase, primary screen, biochemical, Cy5 molecular beacon fluorescence; NS3 helicase DNA unwinding; inhibition, % at 10.9 µM; Hepatitis C virus NS3 helicase; actives 0.56% (n = 290,000);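 active = inhibition above the mean of all tested compounds plus 3 SD, set per campaign, cut at about 35% in these data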;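 note: 0% = DMSO wells and 100% = thioflavine S control wells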
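Measured by: Cy5 fluorescence, 0 and 60 min reads / Assay system: NS3 helicase fragment of HCV / Control set: low DMSO, high thioflavine S at 110 µM / Times: 1 h reaction at 25 °C, ATP-initiated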
PRMT1 FP inh – PRMT1 methyltransferase inhibitors, primary screen, biochemical, fluorescence polarization. recombinant PRMT1, activity-based probe fluorescence polarization. AID 652257, 2013. actives 1.3% (n = 370,000). inhibition, % at 2.79 µM;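 active = inhibition above about 21% made by adding two undisclosed values, limit read from the data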
Target sequence (Q99873 whole entry, looked up): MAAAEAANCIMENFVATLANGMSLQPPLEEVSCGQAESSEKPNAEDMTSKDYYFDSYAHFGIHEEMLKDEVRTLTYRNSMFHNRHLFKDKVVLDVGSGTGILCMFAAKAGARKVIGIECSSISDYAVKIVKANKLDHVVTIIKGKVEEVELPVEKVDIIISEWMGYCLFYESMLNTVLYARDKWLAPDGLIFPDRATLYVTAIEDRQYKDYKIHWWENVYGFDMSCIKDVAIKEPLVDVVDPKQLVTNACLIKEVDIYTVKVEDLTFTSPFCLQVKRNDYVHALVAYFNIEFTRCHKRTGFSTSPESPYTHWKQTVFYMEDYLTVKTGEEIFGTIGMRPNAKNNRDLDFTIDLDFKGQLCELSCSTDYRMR
PRMT1 confirm – PRMT1 methyltransferase inhibitors, confirmation, biochemical, fluorescence polarization, triplicate | shares compounds with PRMT1 FP inh | recombinant His-PRMT1, activity-based probe fluorescence polarization | inhibition, % at 2.79 µM | actives 42% (n = 3,300) | AID 687036, 2013;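 active = mean inhibition across replicates above the hit cutoff derived for the earlier primary screen, cut at about 22% in these data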
The depositor's hits bear a star; · = not tested or not shown.

SMILES	ABHD5-PLIN5 inh	A3G deaminase	core dimer inh	A3A deaminase	HCV NS3 hel inh	PRMT1 FP inh	PRMT1 confirm
O=C1CCNc2ccc(-c3ccccc3)cc21	-4	-11	19	-6	0	75*	79*
CCOC(=O)CSC1=C(C#N)C(=O)NC(c2ccc(OC)cc2)S1 (centres undefined)	-5	-3	-4	-3	-1	35*	7
COc1ccc(N2CCN(CCC(=O)c3ccc4ccccc4c3)CC2)cc1	16	-5	5	-3	-19	44*	28*
NC(=O)CSCc1nc2ccccc2s1	-13	-5	4	1	6	27*	20
CC(=O)C1=C(O)C(=O)N(CCc2c[nH]c3ccccc23)C1c1ccc(C)cc1 (centres undefined)	-8	-1	0	0	28	0	·
CC(C)(CC(=O)O)CC(=O)N1CCN(c2nc3cc(Cl)ccc3s2)CC1	7	-6	8	-3	7	·	·
O=C(CS(=O)(=O)c1ccccc1)CS(=O)(=O)c1ccccc1	·	·	·	·	·	-2	·
O=C(Nc1ccn(C2CCC(CO)O2)c(=O)n1)c1ccccc1 (centres undefined)	-1	·	·	·	·	4	·
CNC(=O)C[C@@H]1C(=O)N(c2ccc(Br)cc2)CC1(C)C	-3	·	·	·	·	-2	·
CCOC(=O)C1=C(C)N=c2s/c(=C/c3ccc(OCC(=O)O)cc3)c(=O)n2C1c1ccc(F)cc1 (centres undefined)	-12	-7	15	-1	16	37*	11
CCSc1nc(=S)n(Cc2ccccc2)c(C)c1C(C)=O	4	1	-5	5	9	4	·
Cc1ccc(-c2c3c([nH]c(=S)c2C#N)CCCC3)o1	13	49	19	30	31	50*	31*
O=C(N/N=C\c1ccc(COc2ccc([N+](=O)[O-])cc2)o1)c1ccc(Cl)cc1	-1	-5	7	-3	6	-1	·
CC(C)(C)n1nnnc1C(c1ccncc1)N1CCN(c2ccc(O)cc2)CC1 (centres undefined)	1	15	1	-2	2	27*	4
Cc1ccc(-c2cc(C(=O)Nc3ccccc3C)c3ccccc3n2)o1	14	7	64*	5	1	44*	14
CCOC(=O)c1sc(NNC(=O)c2ccc(C)cc2)nc1C	-11	-4	1	-4	-4	0	·
c1nc(SSc2ncnc3nc[nH]c23)c2[nH]cnc2n1	-18	·	·	·	·	48*	96*
CCCN(C(=O)c1cc(-c2ccco2)nc2ccccc12)c1c(N)n(Cc2ccccc2)c(=O)[nH]c1=O	13	24	28	33	·	33*	6
Oc1ccc2nnc3c(Br)cnn3c2c1	-4	-9	-14	-3	16	50*	50*
c1ccc(COc2cccc(-c3cc4nc(NCCc5ccncc5)ccn4n3)c2)cc1	7	·	·	·	·	3	·
COc1cccc(CN2CCC2(C)C(=O)Nc2ccc3c(c2)OCO3)c1F (centres undefined)	1	·	·	·	·	-5	·
Cc1ccc(C)c(NC(=S)c2nc3ccccc3s2)c1	-9	-8	0	-2	6	29*	9
CC1(C(=O)NS(=O)(=O)c2ccc3c(c2)CCO3)CCN1C(=O)CCC1CCCC1 (centres undefined)	16	·	·	·	·	1	·
CCOc1cc(/C=N/NC(=O)C(O)(c2ccccc2)c2ccccc2)ccc1OC(=O)c1ccco1	-7	-2	13	1	·	-1	·
c1cncc(CN2CCN(c3cc(-c4cnc5ccccc5c4)nc4ccnn34)CC2)c1	-1	·	·	·	·	-5	·
SMILES	ABHD5-PLIN5 inh	A3G deaminase	core dimer inh	A3A deaminase	HCV NS3 hel inh	PRMT1 FP inh	PRMT1 confirm
CC(=O)NC(C)(c1ccccc1)c1nc(-c2cc(F)cc(F)c2)cs1 (centres undefined)	2	·	·	·	·	-4	·
CCN1CCN(c2ccc(S(=O)(=O)N3CCOCC3)cc2NC(=O)/C=C/c2ccc(C)cc2)CC1	-5	-1	3	2	·	1	·
O=[N+]([O-])c1cc(/C=N/n2c(-c3cccnc3)n[nH]c2=S)ccc1Cl	9	38	14	3	-2	17	·
CC(=O)C1=C(O)C(=O)N(CCc2c[nH]c3ccccc23)C1c1ccco1 (centres undefined)	-1	12	11	16	2	28*	5
COc1ccc(N(C)S(=O)(=O)c2cccc(C(=O)N3CCN(c4ccccc4)CC3)c2)cc1	-5	-5	·	1	·	-1	·
CCOc1ccc(N2C(=O)CC(N)C2=O)cc1 (centres undefined)	7	0	-6	-1	-3	76*	51*
Cc1ccc(C)c(S(=O)(=O)N2CCCOC2CNC(=O)C(=O)NCc2ccc3c(c2)OCO3)c1 (centres undefined)	1	-6	2	1	-3	7	·
O=C(Nc1ccc(OC(F)F)cc1)c1ccccn1	-2	-1	-2	1	-10	-6	·
CCCc1cc(=O)[nH]c(SCC(=O)Nc2ccc(N3CCCCC3)cc2)n1	2	-7	·	-6	·	49*	-1
Cc1cc(C)cc(N2C(=O)CC(Sc3nnnn3-c3ccccc3)C2=O)c1 (centres undefined)	19	-5	0	2	-2	56*	55*
COC(=O)Cc1nnn2c1[C@@H](C)[C@@H](c1ccccc1Br)OC[C@H](C)C2	·	·	·	·	·	-2	·
Cc1cc(C)c2c(=O)n(CC(=O)Nc3ccc(Br)c(C)c3)sc2n1	7	·	4	·	-12	93*	97*
O=C1NCCN1CCNc1nc(NCc2ccccc2)nc2ccsc12	-1	·	·	·	·	7	·
CCN(CC)Cc1cc(O)c(CN(CC)CC)cc1O	11	·	·	·	17	30*	76*
O=C1c2ccccc2C(=O)c2c(O)c(O)cc(O)c21	11	1	·	5	·	27*	21
CCN(C(=O)C=Cc1ccco1)c1ccccc1	9	·	·	·	·	31*	6
COc1ccc(N2C(=O)CC(SCC(=O)O)C2=O)cc1 (centres undefined)	3	-3	-3	-1	-8	25*	11
